Compounds with a hit are over-represented: about 1.4% of the library has one in this group of screens.
HTR5A ag ctr: HTR5A agonism, opioid heterodimer counter-screen; HTR5A agonist assay, luminescence, cell-based; activation, % at 9.3 µM; hit rate 0.61% among 340,000; AID 504692; P47898; in the data active = activation mostly above about 9.5%, no sharp cut-off; inactive = mostly below about 7.6%;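 note: 0% = cells with vehicle only and 100% = reference agonist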
Target sequence (P47898 whole entry, looked up): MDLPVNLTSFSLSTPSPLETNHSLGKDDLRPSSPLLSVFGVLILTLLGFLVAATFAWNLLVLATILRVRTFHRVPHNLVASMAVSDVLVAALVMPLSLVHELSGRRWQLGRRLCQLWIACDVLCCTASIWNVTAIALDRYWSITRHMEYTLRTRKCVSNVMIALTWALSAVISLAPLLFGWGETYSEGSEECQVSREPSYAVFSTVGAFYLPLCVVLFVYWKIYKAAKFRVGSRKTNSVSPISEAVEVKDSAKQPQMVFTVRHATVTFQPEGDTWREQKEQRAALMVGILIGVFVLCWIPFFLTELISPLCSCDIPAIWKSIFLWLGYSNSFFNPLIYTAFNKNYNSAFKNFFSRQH
Hep lipid drop: hepatic lipid droplet formation modulation. AML12 mouse hepatocytes, oleate lipid droplets, BODIPY imaging. inhibition, % at 6.5 µM. hit rate 0.4% among 240,000. AID 1656;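 active = lipid droplet intensity inhibited by at least 50%, with more than 500 cells counted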
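Test system: AML12 mouse liver cells; schedule: overnight exposure; technique: high-content imaging of BODIPY-stained droplets and DAPI nuclei; read-out: % inhibition of corrected integrated BODIPY droplet signal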
HTR5A inv ag: counter-screen for OPRM1-OPRD1 inverse agonists: human HTR5A inverse agonism; hit rate 0.083% among 340,000; inhibition, % at 9.3 µM; AID 504634; P47898; HTR5A cell line, luminescence; in the data active = inhibition mostly above about 23%, no sharp cut-off; inactive = mostly below about 18%;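 note: 0% = cells with DMSO and 100% = no-cell wells with DMSO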
MOR-DOR inv ag: inverse agonists of human mu-delta opioid receptor heterodimerization; P35372+P41143; cell-based MOR-DOR heterodimer luminescence, inverse agonism; inhibition, % at 9.3 µM; hit rate 0.21% among 340,000; AID 504357; in the data active = inhibition above about 22%, passing the limit was not always enough;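 note: 0% = cells with DMSO and 100% = wells without cells with DMSO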
MOR-DOR ag: OPRM1-OPRD1 heterodimerization agonism | P35372+P41143 | cells, luminescence | activation, % at 9.3 µM | AID 504326 | hit rate 0.3% among 340,000; in the data active = activation above about 18%;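 note: 0% = vehicle-treated cells and 100% = reference agonist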
The depositor's hits bear a star.

What do the screens show for `CCC1(c2ccccc2)NC(=O)N(Cc2cccc([N+](=O)[O-])c2)C1=O` (stereo not given)?
HTR5A ag ctr: -2; Hep lipid drop: 3; HTR5A inv ag: 17; MOR-DOR inv ag: -5; MOR-DOR ag: 1

How did COc1cccc2c1oc1c(SCc3nc4ccccc4[nH]3)nc(C)nc12 do in these assays?
HTR5A ag ctr: -1; HTR5A inv ag: 13; MOR-DOR inv ag: 1; MOR-DOR ag: 0

How did CCn1c(=O)c([N+](=O)[O-])c(NCCN(C)C)c2ccccc21 do in these assays?
HTR5A ag ctr: 7; Hep lipid drop: 4; HTR5A inv ag: 5; MOR-DOR inv ag: -3; MOR-DOR ag: 1

How did CCCCCCCCCCOC(=O)Cn1c(COc2cccc(C)c2)[n+](C)c2ccccc21 do in these assays?
HTR5A ag ctr: 13*; Hep lipid drop: -80; HTR5A inv ag: -47; MOR-DOR inv ag: -36; MOR-DOR ag: 7

How did CC(C)(C)c1ccc(S(=O)(=O)Nc2ccc(Cc3ccncc3)cc2)cc1 do in these assays?
HTR5A ag ctr: -2; Hep lipid drop: 67*; HTR5A inv ag: 0; MOR-DOR inv ag: 1; MOR-DOR ag: 0

What do the screens show for `Cn1c(CCC(=O)O)nc2cc(S(=O)(=O)N3CCCCC3)ccc21`?
HTR5A ag ctr: 4; HTR5A inv ag: -12; MOR-DOR inv ag: 9; MOR-DOR ag: -2

What do the screens show for `COc1cccc(-c2nc(-c3ccc(NC(=O)Cc4ccccc4OC)cc3)no2)c1`?
HTR5A ag ctr: 8; Hep lipid drop: -7; HTR5A inv ag: 15; MOR-DOR inv ag: 3; MOR-DOR ag: -1

How did CC1CN(C(=O)CCS(=O)(=O)c2ccccc2)CC(C)O1 (stereo not given) do in these assays?
HTR5A ag ctr: 14*; Hep lipid drop: 21; HTR5A inv ag: 1; MOR-DOR inv ag: 8; MOR-DOR ag: -2

What do the screens show for `Clc1ccc(/C=C/c2nc3ccccc3[nH]2)c(Cl)c1`?
HTR5A ag ctr: 13*; HTR5A inv ag: -17; MOR-DOR inv ag: -33; MOR-DOR ag: 7

How did COCCC(=O)Nc1ccc2c(c1)CN(C(=O)CCSC)CC2 do in these assays?
HTR5A ag ctr: 5; Hep lipid drop: 5; HTR5A inv ag: -1; MOR-DOR inv ag: 19; MOR-DOR ag: -4

How did Cc1ccc(NC(=O)c2ccc3ccccc3n2)nc1 do in these assays?
HTR5A ag ctr: 14*; Hep lipid drop: -43; HTR5A inv ag: -51; MOR-DOR inv ag: 5; MOR-DOR ag: -1

How did CC1=C(SCc2ccccc2)C(=O)c2ccccc2C1=O do in these assays?
HTR5A ag ctr: 1; HTR5A inv ag: -5; MOR-DOR inv ag: -75; MOR-DOR ag: 15

How did CCOc1ccc(NC(=O)Cc2ccc(S(=O)(=O)N3CCCCC3)cc2)cc1OCC do in these assays?
HTR5A ag ctr: 11*; HTR5A inv ag: 14; MOR-DOR inv ag: 5; MOR-DOR ag: -1

What do the screens show for `COc1ccc(OCC(=O)Nc2cc(NC(=O)c3ccco3)ccc2OC)cc1`?
HTR5A ag ctr: -2; Hep lipid drop: 2; HTR5A inv ag: 6; MOR-DOR inv ag: 12; MOR-DOR ag: -3

What do the screens show for `c1ccc2c(c1)NC1(CCCCC1)n1c-2nc2ccccc21`?
HTR5A ag ctr: 14*; HTR5A inv ag: 13; MOR-DOR inv ag: -6; MOR-DOR ag: 1

What do the screens show for `C=CCn1c(O)c(N=NC(=O)CNC(=O)Cc2ccccc2)c2ccccc21`?
HTR5A ag ctr: 11*; Hep lipid drop: 10; HTR5A inv ag: 13; MOR-DOR inv ag: 16; MOR-DOR ag: -3

What do the screens show for `CCCc1ncc(C(O)c2ccccc2OC)n1C` (stereo not given)?
Hep lipid drop: 11

Results for C/C(=N\N)c1c(-c2ccccc2)c2cc(C)ccc2[nH]c1=O ?
HTR5A ag ctr: 1; Hep lipid drop: 12; HTR5A inv ag: -15; MOR-DOR inv ag: 0; MOR-DOR ag: 0

How did O=C(N/N=C/c1ccccc1OC(F)F)c1cc(-c2ccncc2)nc2ccccc12 do in these assays?
HTR5A ag ctr: 12*; Hep lipid drop: inconclusive; HTR5A inv ag: -3; MOR-DOR inv ag: -7; MOR-DOR ag: 1

Results for COc1cccc(-c2cc(C(=O)Nc3ccncc3)c3ccccc3n2)c1 ?
HTR5A ag ctr: 14*; Hep lipid drop: -9; HTR5A inv ag: -29; MOR-DOR inv ag: -82; MOR-DOR ag: 15

How did CCCCN(C(=O)c1ccc(Cl)c([N+](=O)[O-])c1)c1c(N)n(CCC)c(=O)[nH]c1=O do in these assays?
HTR5A ag ctr: 2; Hep lipid drop: 27; HTR5A inv ag: -7; MOR-DOR inv ag: 6; MOR-DOR ag: -1

How did COc1ccc(C2c3ccc(O)cc3Oc3ncn4nc(-c5ccccn5)nc4c32)cc1 (stereo not given) do in these assays?
HTR5A ag ctr: 12*; Hep lipid drop: 15; HTR5A inv ag: -17; MOR-DOR inv ag: -80; MOR-DOR ag: 16

What do the screens show for `COc1ccc2[nH]c3c(c2c1)CCN1C(=O)C(CC(=O)NCC24CC5CC(CC(C5)C2)C4)C[C@H](C(=O)N2CCOCC2)[C@@]31CCC1CCCC1` (stereo not given in full)?
HTR5A ag ctr: 4.4*; HTR5A inv ag: -15; MOR-DOR inv ag: 0; MOR-DOR ag: 0

Results for CC(C)(C)OC(=O)N1CCN(c2ccc(NC(=O)Cn3nnc(-c4ccccc4)n3)cc2)CC1 ?
HTR5A ag ctr: -1; Hep lipid drop: 84*; HTR5A inv ag: -17; MOR-DOR inv ag: -2; MOR-DOR ag: 0

What do the screens show for `COc1ccc(C(CNC(=O)CNC(=O)c2cccc(C)c2)N2CCCCC2)cc1` (stereo not given)?
HTR5A ag ctr: -2; HTR5A inv ag: 8; MOR-DOR inv ag: 7; MOR-DOR ag: -1

What do the screens show for `Cc1nn(-c2ccc(Cl)cc2)c(=O)c2ccccc12`?
HTR5A ag ctr: -4; Hep lipid drop: -15; HTR5A inv ag: 10; MOR-DOR inv ag: 17; MOR-DOR ag: -3

How did COc1ccc(C(=O)/C=C/C(=O)N(CC(=O)NC2CCCCC2)CC2CCCO2)c(O)c1 (stereo not given) do in these assays?
HTR5A ag ctr: 2; Hep lipid drop: -5; HTR5A inv ag: -5; MOR-DOR inv ag: 33*; MOR-DOR ag: -6

Results for COCCN(C(=O)Nc1ccccc1OC)c1nc2ccccc2s1 ?
HTR5A ag ctr: 5; Hep lipid drop: -1; HTR5A inv ag: -17; MOR-DOR inv ag: -4; MOR-DOR ag: 1

What do the screens show for `CCCCNC(=O)CSc1cc(=O)n(C)c2ccccc12`?
HTR5A ag ctr: 2; Hep lipid drop: 4; HTR5A inv ag: 40; MOR-DOR inv ag: 16; MOR-DOR ag: -3

How did CCOC(=O)C1CCN(c2ccc([N+](=O)[O-])cc2)CC1 do in these assays?
HTR5A ag ctr: 13*; Hep lipid drop: -5; HTR5A inv ag: -1; MOR-DOR inv ag: 14; MOR-DOR ag: -3

Results for COc1ccc(C(=O)Nc2ccc(OC)c([N+](=O)[O-])c2)cc1Br ?
HTR5A ag ctr: 1; Hep lipid drop: -2; HTR5A inv ag: 12; MOR-DOR inv ag: 10; MOR-DOR ag: -2

Results for COc1ccccc1C(c1nnnn1C(C)(C)C)N1CCCc2ccccc21 (stereo not given) ?
HTR5A ag ctr: 13*; HTR5A inv ag: -26; MOR-DOR inv ag: -6; MOR-DOR ag: 1

Screening data deposited in PubChem BioAssay by several laboratories.
